This sample holds only a part of the variants without activity.
B1: tRNA (parent)
chain: GUUCCGUUGGCGUAAUGGUAACGCGUCUCCCUCCUAAGGAGAAGACUGCGGGUUCGAGUCCCGUACGGAACG

Variants of: B1
Test: yeast fitness relative to wild type (ratio to wild type); higher = fitter; tRNA-Arg(CCU), competitive growth, 37 C, YPD
Method in brief: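 Amplicons of the tRNA-Arg(CCU) gene were sequenced, 100-nucleotide paired-end, from the start population and from each end population of a pooled yeast competition. The competition, in six parallel replicates, lasted 24 hours in YPD at 37°C. Fitness relative to wild type was calculated from changes in genotype frequencies. Genotypes had to have ≥ 100 starting reads, and estimates < 0.5 were set to 0.5.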

Row | Variant | yeast fitness
1 | U8A C11U G25C G39C | ≤ 0.5
2 | U7G C22U G52A C55U | ≤ 0.5
3 | U7G G9A C31G A36G | 0.576
4 | U8A C27A G39C G51C | ≤ 0.5
5 | U8A G9U A42C G52C | ≤ 0.5
6 | U8A A14C C31A G41C C49A G56A A70C | 0.533
7 | U8A U28C | 0.738
8 | U7G C60U G63C | 0.585
9 | U8A U47C A57C U64C | ≤ 0.5
10 | U8A G25A A40C C46U | 0.598
11 | U8A A15C A21G C27U C46U | ≤ 0.5
12 | U8A G10A A43C | 0.646
13 | U7G C30A A65C | 1.06
14 | U8A U13A G18C C24G U32G G58U | ≤ 0.5
15 | U7G C24A C46G U59C C62G | ≤ 0.5
16 | U8A U13C C66U | 0.607
17 | U8A C34G | ≤ 0.5
18 | U7G C29U U47G | ≤ 0.5
19 | U8A C33G A42U A43U C49U A65C G68C | ≤ 0.5
20 | U7G C27A A36C A42U U64G A70U | ≤ 0.5
21 | U7G C30A C62A | ≤ 0.5
22 | U7G C27A A36C A42U U64G | 0.528
23 | U8A G12A C22A C31G A65C | ≤ 0.5
24 | U8A G10C A20U G41U C62U G68C | 0.799

Row | Variant | yeast fitness
25 | U8A C34U U35A C46U A70U | ≤ 0.5
26 | U8A C24U U28C A40C G67C | ≤ 0.5
27 | U7G U26C A42U C46U | 0.581
28 | U8A A20G U26C A40C | 0.617
29 | U8A U19G C22U G58A | 0.568
30 | U8A A20C C62A | ≤ 0.5
31 | U7G G9A C31G C33U A36G | ≤ 0.5
32 | U7G C30U G38A G50A U59C | ≤ 0.5
33 | U8A A43U G52C C60A | ≤ 0.5
34 | U7G U35G | 0.536
35 | U7G C30G G56A | 0.505
36 | U8A C27U A43U | ≤ 0.5
37 | U8A C33U G67A | ≤ 0.5
38 | U7G U8G A15C | 0.543
39 | U8A C11U C46U | ≤ 0.5
40 | U7G C11G C34U A37U C46A G51A | ≤ 0.5
41 | U8A G12A | 0.824
42 | U7G G10C C33U U53G C60A G68U A69C | 0.776
43 | U8A C24U A40U A42C A45U C61U | ≤ 0.5
44 | U8A A14C C24U U35A G63A | 0.803
45 | U7G G44A C61U | 0.689
46 | U8A C46U A57C | 0.635
47 | U7G G48A | 0.847
48 | U8A A21C G56C | ≤ 0.5

Row | Variant | yeast fitness
49 | U8A A42U C62G | ≤ 0.5
50 | U8A A14U A15G U32C A57U | 0.599
51 | U8A G51A | 0.63
52 | U8A U13A A14C U16C | ≤ 0.5
53 | U8A G12A C22A C31G G58A C61A | ≤ 0.5
54 | U8A A36U G48C | 0.668
55 | U8A C29U G51C | 0.571
56 | U7G C33G G48C U64C | 0.531
57 | U8A A43G A45C C49G | 0.58
58 | U7G C27A | 0.744
59 | U7G C11U G58A | 0.589
60 | U8A G18C G25C | ≤ 0.5
61 | U8A U13A A14C U16A G63A G67A | ≤ 0.5
62 | U8A A20U C31U A45G | ≤ 0.5
63 | U8A G17A C24U | 0.95
64 | U8A U13A A14C U16A G67A | 0.584
65 | U8A A40U G52C | 0.573
66 | U7G C49U A65G | 0.83
67 | U7G C24A C27A | ≤ 0.5
68 | U8A G18C C27U A65C | ≤ 0.5
69 | U7G G12A G25A C33G G58A G67A | ≤ 0.5
70 | U8A G17A C22U | 0.607
71 | U8A G9C U47A G68C | ≤ 0.5
72 | U8A C24G A43G C49U | ≤ 0.5

Row | Variant | yeast fitness
73 | U8A U54C | 0.657
74 | U8A U26A C29A A65C A70C | ≤ 0.5
75 | U8A C24U A40C A42C A45U | ≤ 0.5
76 | U7G C30A A69C | 0.798
77 | U7G U59A | 0.754
78 | U7G U32A C46U C60A | ≤ 0.5
79 | U8A C61A G67C | 0.561
80 | U8A C31U A37G | ≤ 0.5
81 | U8A A15U A37C G68A | ≤ 0.5
82 | U7G G58C C66U | 0.645
83 | U8A G50C G56A | ≤ 0.5
84 | U7G G23C A45U G51C | ≤ 0.5
85 | U8A G23C G51C C62G | 0.727
86 | U8A A14G C24G A65C | ≤ 0.5
87 | U8A A14C C31A G41C C49A G56A G63A G67A | ≤ 0.5
88 | U7G C62G | 0.603
89 | U8A U28A C66U | ≤ 0.5
90 | U8A U19C A36U | ≤ 0.5
91 | U8A U26C A43U C55U | ≤ 0.5
92 | U7G C11U G12C C33U | ≤ 0.5
93 | U8A C29U C33U U53A U59G | ≤ 0.5
94 | U8A C61A A65U | 0.554
95 | U7G C27A C29U A40U | ≤ 0.5
96 | U8A A14G C24G A45C | 0.632

Row | Variant | yeast fitness
97 | U8A A15C A21G C27U C46U A70G | ≤ 0.5
98 | U8A C30A A37G C46U A57C | 0.579
99 | U7G G9C G50C | 0.668
100 | U8A A42U | 0.833
101 | U7G U13C A37U C60G | ≤ 0.5
102 | U7G U28A | 0.704
103 | U8A C34U C55U C66A | ≤ 0.5
104 | U8A C11G C34G | 0.624
105 | U7G C31G A36C | ≤ 0.5
106 | U8A A20C C31A A57C C66A A69U | ≤ 0.5
107 | U7G C31U | 0.98
108 | U7G U16G C61U | ≤ 0.5
109 | U7G C22A U64C A70C | ≤ 0.5
110 | U8A G23C C61U | 0.575
111 | U8A G18C G25C A57U C60U C61A | ≤ 0.5
112 | U7G G25A C49G | 0.542
113 | U7G U19A C30G C33U C61G | ≤ 0.5
114 | U8A G52C | ≤ 0.5
115 | U7G G12A U13A | 0.565
116 | U7G U54C C66A | ≤ 0.5
117 | U8A C24G | ≤ 0.5
118 | U8A C24A | 0.624
119 | U8A C11U C61U C62U C66A | ≤ 0.5
120 | U8A G10A G67U | ≤ 0.5

Row | Variant | yeast fitness
121 | U8A U32G A36C U47G | ≤ 0.5
122 | U7G C27G A40U G58C | ≤ 0.5
123 | U7G C29U | 0.775
124 | U7G G48A C62U | 0.628
125 | U8A G38A A40C C49U U54C C60G | ≤ 0.5
126 | U8A U28A C31G C60A | ≤ 0.5
127 | U8A G41A A69U | ≤ 0.5
128 | U7G G9A A20U C31G C34U G67U | ≤ 0.5
129 | U8A C30U A57C | ≤ 0.5
130 | U7G G25C C60A | 0.623
131 | U8A A20G C33A A57G | ≤ 0.5
132 | U7G C34G A36C C62G G68C | ≤ 0.5
133 | U7G C55G G56C | 0.608
134 | U8A G10C C11U C24U A42C U47C | 0.777
135 | U8A C11U U19C C46A C66U | 0.578
136 | U8A G18C C24A U32C U64C A65G | ≤ 0.5
137 | U8A G52A G56C | 0.841
138 | U8A A45G C61G C62U | ≤ 0.5
139 | U8A C62U | 0.7
140 | U8A A14U A42G | ≤ 0.5
141 | U8A G17A C22U C24U U28C U54G A57C C62U | ≤ 0.5
142 | U7G C33U | 0.749
143 | U7G C33G | 0.654
144 | U8A G25C A37C A65C | ≤ 0.5

Row | Variant | yeast fitness
145 | U7G C30U G38A C60U | 0.582
146 | U8A A14C C24U U26A U28G U54G | ≤ 0.5
147 | U8A G10A U26G G58A | ≤ 0.5
148 | U8A G58A | 0.771
149 | U7G U47C | 0.845
150 | U8A C11U G25C G39C A45U | ≤ 0.5
151 | U8A A20U C34U A45C | 0.567
152 | U7G G10C G58A | ≤ 0.5
153 | U7G C11U G12C C33U G63C G68U | ≤ 0.5
154 | U8A G12A A20C G56C U59A | 0.581
155 | U7G C24G A65U C66U | ≤ 0.5
156 | U7G C11G C34U G41A C46U | ≤ 0.5
157 | U8A G18C C24A U32C | 0.607
158 | U8A G18A G67U A69C | ≤ 0.5
159 | U8A A15U C22G C31U A57C U64A G68A | ≤ 0.5
160 | U8A C30G C46A G63A | ≤ 0.5
161 | U7G U64A | 0.971
162 | U7G G18A G48A | ≤ 0.5
163 | U7G C34G A43U | 0.661
164 | U7G U19A C34U C66U | 0.588
165 | U7G U26C | 0.88
166 | U8A C27A A37U | ≤ 0.5
167 | U8A G17A U19C | 0.586
